Measured values from ChEMBL document CHEMBL3769385 (J Med Chem, 2016).

How the values were obtained:
[1] = biological target: T1, 5-hydroxytryptamine receptor 2C (Homo sapiens, UniProt P28335); test: Agonist activity at recombinant human 5HT2C-INI receptor expressed in Flp-In-293 cells assessed as calcium flux by FLIPR assay; format: functional, cell-based
T1 sequence (P28335 whole entry): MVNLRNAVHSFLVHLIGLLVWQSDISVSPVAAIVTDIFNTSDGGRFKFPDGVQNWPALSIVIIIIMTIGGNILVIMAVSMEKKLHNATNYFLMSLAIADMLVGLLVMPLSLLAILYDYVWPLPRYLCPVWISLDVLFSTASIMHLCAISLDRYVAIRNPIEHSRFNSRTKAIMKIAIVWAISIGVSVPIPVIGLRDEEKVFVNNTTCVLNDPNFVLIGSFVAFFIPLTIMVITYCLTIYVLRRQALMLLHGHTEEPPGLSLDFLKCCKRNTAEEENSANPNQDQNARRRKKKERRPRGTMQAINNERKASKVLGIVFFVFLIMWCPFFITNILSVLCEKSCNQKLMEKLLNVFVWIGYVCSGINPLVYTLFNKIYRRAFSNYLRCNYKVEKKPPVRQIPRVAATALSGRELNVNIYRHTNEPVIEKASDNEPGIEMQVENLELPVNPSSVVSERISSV

[2] = biological target: T2, 5-hydroxytryptamine receptor 2B (Homo sapiens, UniProt P41595)
[3] = biological target: T3, 5-hydroxytryptamine receptor 2A (Homo sapiens, UniProt P28223)
[4] = biological target: T4, 5-hydroxytryptamine receptor 2C (Homo sapiens) (UniProt P28335); test: Agonist activity at recombinant human 5HT2C-INI receptor expressed in Flp-In-293 cells assessed as calcium flux by FLIPR assay relative to 5-HT; format: functional, cell-based
T4 sequence (whole entry): T1 sequence (P28335 whole entry)

[5] = biological target: T2, 5-hydroxytryptamine receptor 2B; test: Agonist activity at recombinant human 5HT2B receptor expressed in Flp-In-293 cells assessed as calcium flux by FLIPR assay relative to 5-HT; format: functional, cell-based
[6] = biological target: T3, 5-hydroxytryptamine receptor 2A; test: Agonist activity at human 5HT2A receptor expressed in Flp-In-293 cells assessed as calcium flux by FLIPR assay relative to 5-HT; format: functional, cell-based
[7] = biological target: Serotonin 2 receptors; 5-HT2a & 5-HT2c (Homo sapiens) (UniProt P28223+P28335); test: Selectivity ratio of EC50 for recombinant human 5HT2A receptor to EC50 for recombinant human 5HT2C-INI receptor
[8] = species: Homo sapiens; test: Selectivity ratio of EC50 for recombinant human 5HT2B receptor to EC50 for recombinant human 5HT2C-INI receptor
Outline: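 Calcium flux measured by FLIPR in Flp-In-293 cells stably expressing human 5-HT2B or 5-HT2C-INI receptors.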

T3 sequence (P28223 whole entry): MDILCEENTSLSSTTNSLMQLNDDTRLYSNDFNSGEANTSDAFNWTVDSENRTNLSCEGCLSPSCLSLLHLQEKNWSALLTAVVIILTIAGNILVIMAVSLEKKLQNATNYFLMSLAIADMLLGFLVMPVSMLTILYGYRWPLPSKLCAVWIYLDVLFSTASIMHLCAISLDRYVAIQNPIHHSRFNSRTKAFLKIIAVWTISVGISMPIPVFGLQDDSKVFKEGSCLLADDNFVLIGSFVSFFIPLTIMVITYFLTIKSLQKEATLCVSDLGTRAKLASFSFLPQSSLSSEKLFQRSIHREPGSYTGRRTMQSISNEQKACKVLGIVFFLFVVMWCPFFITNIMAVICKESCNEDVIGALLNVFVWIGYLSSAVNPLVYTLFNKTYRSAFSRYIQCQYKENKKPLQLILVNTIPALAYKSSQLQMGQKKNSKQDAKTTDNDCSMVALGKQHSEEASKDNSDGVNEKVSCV
T2 sequence (P41595 whole entry): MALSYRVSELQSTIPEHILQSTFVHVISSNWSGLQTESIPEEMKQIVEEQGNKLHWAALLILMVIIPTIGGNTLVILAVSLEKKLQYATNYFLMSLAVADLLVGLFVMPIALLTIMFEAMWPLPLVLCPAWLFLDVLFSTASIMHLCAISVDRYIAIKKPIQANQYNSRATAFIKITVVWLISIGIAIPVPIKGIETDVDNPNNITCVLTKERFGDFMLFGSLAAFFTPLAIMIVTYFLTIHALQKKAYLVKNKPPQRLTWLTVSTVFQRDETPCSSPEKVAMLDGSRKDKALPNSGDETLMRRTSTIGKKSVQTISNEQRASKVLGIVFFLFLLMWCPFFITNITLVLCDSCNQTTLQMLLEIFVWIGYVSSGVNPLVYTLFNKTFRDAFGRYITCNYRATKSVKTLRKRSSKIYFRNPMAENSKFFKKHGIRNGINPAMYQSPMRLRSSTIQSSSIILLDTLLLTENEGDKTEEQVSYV
Chain of Serotonin 2 receptors; 5-HT2a & 5-HT2c (Homo sapiens) (P28223 whole entry, looked up, one chain of several): as the sequence (P28223 whole entry) above

Row | SMILES | Emax [4] [%] | Emax [5] [%] | further results
1 | C=CCOc1ccc(F)c(Cl)c1C1CC1CN (single isomer, unassigned; (+)) [listing 1 of 2 here] | – | – | EC50 ([1]; read-out: pEC50 (converted)): 97.7 nM
2 | COc1ccc(Cl)c(F)c1C1CC1CN (single isomer, unassigned; (+)) [listing 1 of 2 here] | – | – | EC50 [2]: 354 nM; EC50 ([1]; read-out: EC50): 13 nM; EC50 [3]: 212 nM
3 | C=CCOc1cc(F)c(Cl)cc1C1CC1CN (single isomer, unassigned; (+)) [listing 1 of 2 here] | – | – | EC50 [2]: 1000 nM
4 | COc1cc(F)c(Cl)cc1C1CC1CN (single isomer, unassigned; (+)) [listing 1 of 2 here] | – | – | EC50 [2]: 25 nM; EC50 ([1]; read-out: EC50): 7.6 nM; EC50 ([1]; read-out: pEC50 (converted)): 7.76 nM; EC50 [3]: 81 nM
5 | COc1ccc(F)c(F)c1C1CC1CN (single isomer, unassigned; (+)) [listing 1 of 2 here] | – | – | EC50 [2]: 209 nM; EC50 ([1]; read-out: EC50): 9.5 nM; EC50 [3]: 437 nM
6 | C=CCOc1cc(Cl)c(Cl)cc1C1CC1CN (single isomer, unassigned; (+)) | 88 | – | –
7 | C=CCOc1cc(F)c(Cl)cc1C1CC1CN (single isomer, unassigned; (+)) [listing 2 of 2 here] | 87 | 34 | –
8 | C=CCOc1ccc(Cl)c(Cl)c1C1CC1CN (single isomer, unassigned; (+)) | 70 | – | –
9 | C=CCOc1ccc(Cl)c(F)c1C1CC1CN (single isomer, unassigned; (+)) | 90 | – | –
10 | C=CCOc1ccc(F)c(Cl)c1C1CC1CN (single isomer, unassigned; (+)) [listing 2 of 2 here] | 92 | – | –
11 | C=CCOc1ccc(F)c(F)c1C1CC1CN (single isomer, unassigned; (+)) | 100 | 35 | –
12 | COc1cc(Cl)c(Cl)cc1C1CC1CN (single isomer, unassigned; (+)) | 95 | – | Emax [6]: 85%
13 | COc1cc(F)c(Cl)cc1C1CC1CN (single isomer, unassigned; (+)) [listing 2 of 2 here] | 97 | 59 | Emax [6]: 93%
14 | COc1cc(F)c(F)cc1C1CC1CN (single isomer, unassigned; (+)) | 108 | 69 | –
15 | COc1ccc(Cl)c(F)c1C1CC1CN (single isomer, unassigned; (+)) [listing 2 of 2 here] | 92 | 52 | Emax [6]: 85%
16 | COc1ccc(F)c(F)c1C1CC1CN (single isomer, unassigned; (+)) [listing 2 of 2 here] | 108 | 64 | Emax [6]: 79%
17 | NCC1CC1c1c(OCCF)ccc(Cl)c1Cl (single isomer, unassigned; (+)) | 90 | – | –
18 | NCC1CC1c1c(OCCF)ccc(F)c1Cl (single isomer, unassigned; (+)) | 86 | – | –
19 | NCC1CC1c1c(OCCF)ccc(F)c1F (single isomer, unassigned; (+)) | 96 | – | –
20 | NCC1CC1c1cc(Cl)c(Cl)cc1OCCF (single isomer, unassigned; (+)) | 87 | – | –
21 | NCC1CC1c1cc(Cl)c(F)cc1OCCF (single isomer, unassigned; (+)) | 87 | 39 | –
22 | NCC1CC1c1cc(F)c(F)cc1OCCF (single isomer, unassigned; (+)) | 95 | – | –
23 | C=CCOc1ccc(F)c(Cl)c1C1CC1CN (single isomer, unassigned; (-)) [listing 1 of 2 here] | – | – | EC50 ([1]; read-out: EC50): 104 nM
24 | COc1cc(F)c(F)cc1C1CC1CN (single isomer, unassigned; (-)) [listing 1 of 2 here] | – | – | EC50 [3]: 511 nM

Row | SMILES | Emax [4] [%] | Emax [5] [%] | further results
25 | C=CCOc1cc(F)c(Cl)cc1C1CC1CN (single isomer, unassigned; (-)) | 77 | 22 | –
26 | C=CCOc1ccc(F)c(Cl)c1C1CC1CN (single isomer, unassigned; (-)) [listing 2 of 2 here] | 89 | – | –
27 | C=CCOc1ccc(F)c(F)c1C1CC1CN (single isomer, unassigned; (-)) | 89 | 26 | –
28 | COc1cc(F)c(F)cc1C1CC1CN (single isomer, unassigned; (-)) [listing 2 of 2 here] | 104 | 59 | –
29 | COc1ccc(Cl)c(Cl)c1C1CC1CN (single isomer, unassigned; (-)) | 104 | 53 | Ratio EC50 [7]: 40; Emax [6]: 88%; Ratio EC50 [8]: 31
30 | COc1ccc(Cl)c(F)c1C1CC1CN (single isomer, unassigned; (-)) | 93 | 64 | Emax [6]: 86%
31 | COc1ccc(F)c(Cl)c1C1CC1CN (single isomer, unassigned; (-)) | 96 | – | Emax [6]: 72%
32 | NCC1CC1c1c(OCCF)ccc(Cl)c1Cl (single isomer, unassigned; (-)) | 85 | – | –
33 | NCC1CC1c1c(OCCF)ccc(Cl)c1F (single isomer, unassigned; (-)) | 80 | – | –
34 | NCC1CC1c1c(OCCF)ccc(F)c1F (single isomer, unassigned; (-)) | 78 | – | –
35 | NCC1CC1c1cc(Cl)c(Cl)cc1OCCF (single isomer, unassigned; (-)) | 75 | – | –
36 | NCC1CC1c1cc(F)c(F)cc1OCCF (single isomer, unassigned; (-)) | 73 | – | –
37 | COc1ccc(Cl)c(Cl)c1C1CC1CN (stereo in doubt; (+)-20f) | 98 | 26 | Emax [6]: 78%
38 | COc1ccc(F)c(Cl)c1C1CC1CN (stereo in doubt; (+)-20g) | 89 | – | Emax [6]: 77%
39 | NCC1CC1c1c(OCCF)ccc(Cl)c1F (stereo in doubt; (+)-21d) | 86 | – | –
40 | COc1ccc(F)c(F)c1C1CC1CN (stereo in doubt; (-)-20b) | 108 | 62 | Emax [6]: 72%
41 | COc1cc(F)c(Cl)cc1C1CC1CN (stereo in doubt; (-)-20c) [listing 1 of 2 here] | – | – | EC50 [2]: 329 nM; EC50 ([1]; read-out: EC50): 16 nM; EC50 [3]: 235 nM
42 | COc1cc(F)c(Cl)cc1C1CC1CN (stereo in doubt; (-)-20c) [listing 2 of 2 here] | 98 | 44 | Emax [6]: 88%
43 | COc1cc(Cl)c(Cl)cc1C1CC1CN (stereo in doubt; (-)-20e) | 89 | – | Emax [6]: 75%
44 | NCC1CC1c1cc(Cl)c(F)cc1OCCF (stereo in doubt; (-)-21c) | 70 | 26 | –
45 | NCC1CC1c1c(OCCF)ccc(F)c1Cl (stereo in doubt; (-)-21g) | 80 | – | –
46 | C=CCOc1ccc(Cl)c(F)c1C1CC1CN (stereo in doubt; (-)-22d) | 87 | – | –
47 | C=CCOc1cc(Cl)c(Cl)cc1C1CC1CN (stereo in doubt; (-)-22e) | 84 | – | –
48 | C=CCOc1ccc(Cl)c(Cl)c1C1CC1CN (stereo in doubt; (-)-22f) | 93 | – | –
